Broadly, the IC50 is the concentration that inhibits the measured activity by half.

A value given as a limit tells only on which side of the number the result lay.

For two compounds, IC50 results are on record in ChEMBL document CHEMBL1156711, “Synthesis and cytotoxicity evaluation of some benzimidazole-4,7-diones as bioreductive anticancer agents” (Eur J Med Chem, 2008).

The subject of experiment [1] is HT-29. Briefly: Cytotoxicity against human HT29 cells after 72 hrs by MTT assay. Format: functional, cell-based. The conditions noted are these: HT-29, 72 h. The gist of the method: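 HT29 grown in DMEM with 10% FBS and 2 mM L-glutamine at 37 °C, 5% CO2. Seeded at 3000 cells/well and treated 24 h later; vehicle 0.1% DMSO in PBS. MTT 0.5 mg/mL for 3 h, DMSO solubilization, OD 550 nm, triplicates, corrected for MTT blank and normalized to untreated. IC50 by Chou–Talalay median-effect plot.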

For experiment [2], the system named is HT-29. Briefly: Cytotoxicity against human HT29 cells after 72 hrs by MTT assay in presence of 2 uM dicoumarol. Format: functional, cell-based. The conditions noted are these: HT-29, 72 h. In general terms: Tetrazolium dyes change colour on reduction, which living cells bring about.

As for `CO[C@@]12[C@H](COC(N)=O)C3=C(C(=O)C(C)=C(N)C3=O)N1C[C@@H]1N[C@@H]12` [MITOMYCIN], the IC50 in the experiment on HT-29 [1] is 0.9 µM; in the experiment on HT-29 [2], 2.1 µM.

The compound `CC1=C(C)C(=O)c2c(nc(CC(C)(C)[N+](=O)[O-])n2C)C1=O` returned a half-maximal inhibitory concentration (IC50) with HT-29 [1] greater than 100 µM.
